Active and inactive are the calls of the source. The rule behind the calls is not given here.
Assays:
Nucleic Acid = experiment: Binding affinity to Trypanosoma brucei rhodesiense DNA; type: nucleic-acid assay
[1] = test system: Trypanosoma brucei brucei; experiment: Activity against Trypanosoma brucei brucei STIB795 in infected NMRI mouse at 10 mg/kg, ip; type: functional, organism-based; parameters: dose 10 mg/kg
Summary of the method: (§1)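 Mice infected ip with 1 × 10^5 (STIB 795) or 2 × 10^4 (STIB 900) bloodstream forms, in groups of four. Dosed ip once daily on days 3–6, with an untreated control group. Parasitemia checked every second day to day 14, then twice weekly to day 60. Deaths recorded for mean survival time. Cured means surviving and aparasitemic at 60 days.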

[2] = test system: Trypanosoma brucei brucei; experiment: Activity against Trypanosoma brucei brucei STIB795 in infected NMRI mouse at 20 mg/kg, ip; type: functional, organism-based; parameters: dose 20 mg/kg; summary of the method: as §1
[3] = test system: Trypanosoma brucei rhodesiense; experiment: Activity against Trypanosoma brucei rhodesiense STIB900 in infected NMRI mouse at 20 mg/kg, ip; type: functional, organism-based; parameters: dose 20 mg/kg; summary of the method: as §1
Trypanosoma brucei [4] = experiment: Activity against Trypanosoma brucei GVR35 in infected NMRI mouse at 20 mg/kg, ip; type: functional, organism-based; parameters: dose 20 mg/kg
[5] = test system: Trypanosoma brucei brucei; experiment: Antitrypanosomal activity against trypomastigotes of AT1 wild type Trypanosoma brucei brucei 427; type: functional, organism-based
[6] = test system: Trypanosoma brucei brucei; experiment: Antitrypanosomal activity against trypomastigotes of AT1 knockout Trypanosoma brucei brucei 427; type: functional, organism-based
Trypanosoma brucei [7] = experiment: Activity against Trypanosoma brucei GVR35 in infected NMRI mouse at 40 mg/kg, ip; type: functional, organism-based; parameters: dose 40 mg/kg

Activity (Nucleic Acid) | SMILES | Activity [2] | further results
inactive | N=C(N)Nc1ccc(S(=O)(=O)c2ccc(NC(=N)N)cc2)cc1 |  | 
inactive | O=S(=O)(c1ccc(NC2=NCCN2)cc1)c1ccc(NC2=NCCN2)cc1 |  | 
Active | N=C(N)Nc1ccc(N2CCN(c3ccc(NC(=N)N)cc3)CC2)cc1 |  | 
 | N=C(N)Nc1ccc(CCCCCCCCc2ccc(NC(=N)N)cc2)cc1 |  | Activity [1]: inactive
Active | N=C(N)Nc1ccc(C(=O)c2ccc(NC(=N)N)cc2)cc1 |  | 
Active | c1cc(N2CCN(c3ccc(NC4=NCCN4)cc3)CC2)ccc1NC1=NCCN1 | Toxic | 
Active | N=C(N)Nc1ccc(Cc2ccc(NC(=N)N)cc2)cc1 |  | 
 | CC(C)(C)OC(=O)N1CC[N+](C(=O)OC(C)(C)C)=C1Nc1ccc(Nc2ccc(NC3=[N+](C(=O)OC(C)(C)C)CCN3C(=O)OC(C)(C)C)cc2)cc1 | inactive | 
Active | c1cc(NC2=NCCN2)ccc1Cc1ccc(NC2=NCCN2)cc1 |  | 
Active | c1cc(Nc2ccc(NC3=NCCN3)cc2)ccc1NC1=NCCN1 | Active | Activity [3]: Active; Activity (Trypanosoma brucei [4]): inactive; IC50 [5]: 0.0637 µM; IC50 [6]: 0.162 µM
 | N=C(N)c1ccc(/N=N/Nc2ccc(C(=N)N)cc2)cc1 |  | Activity (Trypanosoma brucei [7]): inactive
Active | N=C(N)Nc1ccc(Nc2ccc(NC(=N)N)cc2)cc1 | Active | IC50 [5]: 0.003 µM; IC50 [6]: 0.0022 µM
Active | N=C(N)c1ccc(OCCCCCOc2ccc(C(=N)N)cc2)cc1 |  | 
